Laboratory results from ChEMBL document CHEMBL3588833 (ACS Med Chem Lett, 2015).
The source made the active and inactive calls.

Tests used:
[1] = target: T1, Sodium channel protein type 10 subunit alpha (Homo sapiens, UniProt Q9Y5Y9); test: Inhibition of human Nav1.8 expressed in HEK293 cells assessed as reduction in blue fluorescent signal by VSP-FRET assay; type: cell-based
Procedure, shortened: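 hNav1.8 stably expressed in an in-house HEK293 line; membrane-potential VSP-FRET read-out; IC50 from at least three tests on three separate assay runs.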

[2] = Inhibition of Voltage gated sodium channel-mediated TTX-r current in rat DRG neurons by manual patch clamp electrophysiology; details: DRG neuron
[3] = target: Sodium channel protein type 3 subunit alpha (Homo sapiens, UniProt Q9NY46); test: Inhibition of human Nav1.3 expressed in SHSY5Y cells by IonWorks Quattro selectivity assay; type: cell-based, SH-SY5Y
[4] = Plasma clearance in dog at 0.25 mg/kg, po; type: ADME, organism-based, Canis lupus familiaris
Rattus norvegicus [5] = test: Antallodynic effect in Sprague-Dawley rat tibial nerve transection-induced mechanical allodynia model assessed as 50% shift in paw withdrawal threshold in ipsilateral paw at 40 mg/kg, single dose after 1.5 hrs (reference value: 1.7 +/- 0.3 g); type: functional
Procedure, shortened: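 Tibial nerve transection neuropathic pain model in rat; single dose of 40 mg/kg; 50% paw withdrawal threshold of ipsilateral hindpaw measured 1.5 h post-dose against pre-dose baseline; pregabalin 10 mg/kg as comparator; mean ± SEM, P < 0.05 significance.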

[6] = Tmax in dog at 0.25 mg/kg, po; type: ADME, organism-based, Canis lupus familiaris; details: in vivo
[7] = Plasma clearance in dog at 0.1 mg/kg, iv; type: ADME, organism-based, Canis lupus familiaris
[8] = target: T2, Sodium channel protein type 9 subunit alpha (Homo sapiens, UniProt Q15858); test: Inhibition of human Nav1.7 expressed in SHSY5Y cells by FRET assay; type: cell-based, SH-SY5Y
[9] = target: Voltage-gated inwardly rectifying potassium channel KCNH2 (Homo sapiens, UniProt Q12809)
[10] = target: T1, Sodium channel protein type 10 subunit alpha; test: Inhibition of human Nav1.8/beta1 expressed in HEK293 cells by manual patch clamp electrophysiology; type: cell-based
Procedure, shortened: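 Recombinantly expressed human Nav1.8 with β1 subunit, recorded by manual whole-cell patch clamp electrophysiology. Inhibition was measured at the channel's V0.5 of inactivation, and IC50 values were derived from these recordings, with the number of determinations (n) reported per compound.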

[11] = target: T3, Sodium channel protein type 2 subunit alpha (Homo sapiens, UniProt Q99250); test: Inhibition of human Nav1.2 expressed in SHSY5Y cells by IonWorks Quattro selectivity assay; type: cell-based, SH-SY5Y
[12] = Volume of distribution in dog at 0.1 mg/kg, iv; type: ADME, organism-based, Canis lupus familiaris; details: in vivo
[13] = Half life in dog at 0.1 mg/kg, iv; type: ADME, organism-based, Canis lupus familiaris; details: in vivo
[14] = Oral bioavailability in dog at 0.25 mg/kg; type: ADME, organism-based, Canis lupus familiaris; details: in vivo
[15] = Solubility of the compound at pH 7.2; type: physicochemical; details: buffer
[16] = Plasma clearance in rat at 2 mg/kg, iv; type: ADME, organism-based
[17] = target: T2, Sodium channel protein type 9 subunit alpha; test: Inhibition of human Nav1.7 expressed in HEK293 cells by IonWorks Quattro assay
[18] = Inhibition of Voltage gated sodium channel-mediated TTX-R current in human DRG neurons by manual patch clamp electrophysiology; details: DRG neuron
[19] = Half life in rat at 5 mg/kg, po; type: ADME, organism-based; details: in vivo
[20] = Tmax in rat at 5 mg/kg, po; type: ADME, organism-based; details: in vivo
[21] = Intrinsic clearance in rat liver microsomes; type: ADME; details: read-out: CLH
[22] = Volume of distribution in rat at 2 mg/kg, iv; type: ADME, organism-based; details: in vivo
[23] = Plasma clearance in rat at 5 mg/kg, po; type: ADME, organism-based
[24] = Half life in rat at 2 mg/kg, iv; type: ADME, organism-based; details: in vivo
Rattus norvegicus [25] = test: Antallodynic effect in Sprague-Dawley rat spinal nerve injury-induced neuropathic pain model at 10 or 30 mg/kg; type: functional, organism-based
[26] = target: Sodium channel protein type 1 subunit alpha (Homo sapiens, UniProt P35498); test: Inhibition of human Nav1.1 expressed in HEK293 cells by IonWorks Quattro selectivity assay; type: cell-based
[27] = Intrinsic clearance in human liver microsomes; type: ADME; details: read-out: CLH
[28] = target: Sodium channel protein type 5 subunit alpha (Homo sapiens, UniProt Q14524); test: Inhibition of human Nav1.5 expressed in HEK293 cells by IonWorks Quattro selectivity assay; type: cell-based
[29] = target: T3, Sodium channel protein type 2 subunit alpha; test: Inhibition of human Nav1.2 expressed in SHSY5Y cells assessed as reduction in blue fluorescent signal by VSP-FRET assay; type: cell-based, SH-SY5Y
[30] = target: T3, Sodium channel protein type 2 subunit alpha; test: Inhibition of human Nav1.2 expressed in HEK293 cells by IonWorks Quattro selectivity assay; type: cell-based
[31] = Oral bioavailability in rat at 5 mg/kg; type: ADME, organism-based; details: in vivo
[32] = Tmax in rat at 3 mg/kg, po; type: ADME, organism-based; details: in vivo
[33] = Half life in rat at 3 mg/kg, po; type: ADME, organism-based; details: in vivo
[34] = Plasma clearance in rat at 3 mg/kg, po; type: ADME, organism-based
[35] = Plasma clearance in rat at 1 mg/kg, iv; type: ADME, organism-based
[36] = Oral bioavailability in rat at 2 mg/kg; type: ADME, organism-based; details: in vivo
Rattus norvegicus [37] = test: Toxicity in Sprague-Dawley rat assessed as effect on vertical or horizontal movement at 250 mg/kg, po single dose; type: organism-based; details: in vivo
Procedure, shortened: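 Rats given a single oral dose of 250 mg/kg; horizontal and vertical locomotor movements compared with vehicle-treated controls.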

[38] = Unbound plasma concentration in Sprague-Dawley rat at 40 mg/kg single dose; type: ADME, organism-based
[39] = Volume of distribution in rat at 1 mg/kg, iv; type: ADME, organism-based; details: in vivo
[40] = Tmax in rat at 2 mg/kg, po; type: ADME, organism-based; details: in vivo
[41] = Plasma clearance in rat at 2 mg/kg, po; type: ADME, organism-based
[42] = Half life in rat at 1 mg/kg, iv; type: ADME, organism-based; details: in vivo
Rattus norvegicus [43] = test: Antallodynic effect in Sprague-Dawley rat tibial nerve transection-induced mechanical allodynia model assessed as 50% shift in paw withdrawal threshold in ipsilateral paw at 10 mg/kg, single dose after 1.5 hrs (reference value: 1.7 +/- 0.2 g); type: functional
Procedure, shortened: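 Rat tibial nerve transection neuropathic pain model; mechanical allodynia read as 50% paw withdrawal threshold (g) of the ipsilateral hindpaw. The threshold is taken at baseline and again 1.5 h after a single dose. Data are given as mean ± SEM, with significance set at P < 0.05.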

T1 sequence (Q9Y5Y9 whole entry): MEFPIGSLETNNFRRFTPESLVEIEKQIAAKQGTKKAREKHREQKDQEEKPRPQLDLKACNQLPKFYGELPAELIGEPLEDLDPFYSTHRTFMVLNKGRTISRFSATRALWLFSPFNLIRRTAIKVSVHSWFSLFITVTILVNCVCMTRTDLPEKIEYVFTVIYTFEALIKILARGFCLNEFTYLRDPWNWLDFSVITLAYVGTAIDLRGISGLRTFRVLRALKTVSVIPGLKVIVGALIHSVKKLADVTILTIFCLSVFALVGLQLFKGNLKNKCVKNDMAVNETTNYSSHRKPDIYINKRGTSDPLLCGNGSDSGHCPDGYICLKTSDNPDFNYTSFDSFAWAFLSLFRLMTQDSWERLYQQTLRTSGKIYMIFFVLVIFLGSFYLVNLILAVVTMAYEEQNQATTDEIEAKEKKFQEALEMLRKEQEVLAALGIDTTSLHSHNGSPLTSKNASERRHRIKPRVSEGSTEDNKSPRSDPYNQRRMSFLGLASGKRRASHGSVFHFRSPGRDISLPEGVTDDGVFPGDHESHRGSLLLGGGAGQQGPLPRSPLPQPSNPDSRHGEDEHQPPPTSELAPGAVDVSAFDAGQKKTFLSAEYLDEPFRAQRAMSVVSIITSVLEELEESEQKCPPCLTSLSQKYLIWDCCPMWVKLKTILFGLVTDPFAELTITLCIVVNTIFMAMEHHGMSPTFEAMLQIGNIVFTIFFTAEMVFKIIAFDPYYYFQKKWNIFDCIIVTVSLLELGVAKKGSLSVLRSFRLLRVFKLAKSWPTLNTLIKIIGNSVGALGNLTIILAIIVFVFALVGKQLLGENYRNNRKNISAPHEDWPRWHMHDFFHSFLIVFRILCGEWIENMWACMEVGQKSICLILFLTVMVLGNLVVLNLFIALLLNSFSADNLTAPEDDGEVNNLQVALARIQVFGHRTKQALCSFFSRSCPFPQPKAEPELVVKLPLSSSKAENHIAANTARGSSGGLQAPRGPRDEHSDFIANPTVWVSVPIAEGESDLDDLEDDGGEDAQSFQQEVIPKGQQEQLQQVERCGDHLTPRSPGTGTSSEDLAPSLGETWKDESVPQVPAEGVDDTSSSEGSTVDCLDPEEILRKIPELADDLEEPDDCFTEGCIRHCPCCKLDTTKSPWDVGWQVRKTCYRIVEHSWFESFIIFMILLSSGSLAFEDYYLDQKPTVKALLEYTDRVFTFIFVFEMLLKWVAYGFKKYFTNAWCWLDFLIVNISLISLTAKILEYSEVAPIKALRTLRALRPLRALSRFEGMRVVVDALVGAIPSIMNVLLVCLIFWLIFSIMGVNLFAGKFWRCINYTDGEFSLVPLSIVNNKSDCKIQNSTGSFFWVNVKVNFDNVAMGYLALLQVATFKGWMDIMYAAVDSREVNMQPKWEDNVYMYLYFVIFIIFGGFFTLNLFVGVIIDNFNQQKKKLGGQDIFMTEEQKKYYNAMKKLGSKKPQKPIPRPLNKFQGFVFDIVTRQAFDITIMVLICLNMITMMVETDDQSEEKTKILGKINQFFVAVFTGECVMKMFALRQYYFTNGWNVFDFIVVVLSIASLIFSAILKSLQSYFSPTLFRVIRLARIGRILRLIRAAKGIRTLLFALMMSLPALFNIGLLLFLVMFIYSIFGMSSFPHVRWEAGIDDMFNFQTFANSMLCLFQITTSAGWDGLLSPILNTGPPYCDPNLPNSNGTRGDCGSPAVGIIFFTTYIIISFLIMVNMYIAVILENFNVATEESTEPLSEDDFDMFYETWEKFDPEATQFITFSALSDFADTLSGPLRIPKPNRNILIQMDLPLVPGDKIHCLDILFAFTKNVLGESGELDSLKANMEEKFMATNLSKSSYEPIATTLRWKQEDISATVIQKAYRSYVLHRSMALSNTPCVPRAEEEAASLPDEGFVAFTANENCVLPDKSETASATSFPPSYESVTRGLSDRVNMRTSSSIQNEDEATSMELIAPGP
T3 sequence (Q99250 whole entry): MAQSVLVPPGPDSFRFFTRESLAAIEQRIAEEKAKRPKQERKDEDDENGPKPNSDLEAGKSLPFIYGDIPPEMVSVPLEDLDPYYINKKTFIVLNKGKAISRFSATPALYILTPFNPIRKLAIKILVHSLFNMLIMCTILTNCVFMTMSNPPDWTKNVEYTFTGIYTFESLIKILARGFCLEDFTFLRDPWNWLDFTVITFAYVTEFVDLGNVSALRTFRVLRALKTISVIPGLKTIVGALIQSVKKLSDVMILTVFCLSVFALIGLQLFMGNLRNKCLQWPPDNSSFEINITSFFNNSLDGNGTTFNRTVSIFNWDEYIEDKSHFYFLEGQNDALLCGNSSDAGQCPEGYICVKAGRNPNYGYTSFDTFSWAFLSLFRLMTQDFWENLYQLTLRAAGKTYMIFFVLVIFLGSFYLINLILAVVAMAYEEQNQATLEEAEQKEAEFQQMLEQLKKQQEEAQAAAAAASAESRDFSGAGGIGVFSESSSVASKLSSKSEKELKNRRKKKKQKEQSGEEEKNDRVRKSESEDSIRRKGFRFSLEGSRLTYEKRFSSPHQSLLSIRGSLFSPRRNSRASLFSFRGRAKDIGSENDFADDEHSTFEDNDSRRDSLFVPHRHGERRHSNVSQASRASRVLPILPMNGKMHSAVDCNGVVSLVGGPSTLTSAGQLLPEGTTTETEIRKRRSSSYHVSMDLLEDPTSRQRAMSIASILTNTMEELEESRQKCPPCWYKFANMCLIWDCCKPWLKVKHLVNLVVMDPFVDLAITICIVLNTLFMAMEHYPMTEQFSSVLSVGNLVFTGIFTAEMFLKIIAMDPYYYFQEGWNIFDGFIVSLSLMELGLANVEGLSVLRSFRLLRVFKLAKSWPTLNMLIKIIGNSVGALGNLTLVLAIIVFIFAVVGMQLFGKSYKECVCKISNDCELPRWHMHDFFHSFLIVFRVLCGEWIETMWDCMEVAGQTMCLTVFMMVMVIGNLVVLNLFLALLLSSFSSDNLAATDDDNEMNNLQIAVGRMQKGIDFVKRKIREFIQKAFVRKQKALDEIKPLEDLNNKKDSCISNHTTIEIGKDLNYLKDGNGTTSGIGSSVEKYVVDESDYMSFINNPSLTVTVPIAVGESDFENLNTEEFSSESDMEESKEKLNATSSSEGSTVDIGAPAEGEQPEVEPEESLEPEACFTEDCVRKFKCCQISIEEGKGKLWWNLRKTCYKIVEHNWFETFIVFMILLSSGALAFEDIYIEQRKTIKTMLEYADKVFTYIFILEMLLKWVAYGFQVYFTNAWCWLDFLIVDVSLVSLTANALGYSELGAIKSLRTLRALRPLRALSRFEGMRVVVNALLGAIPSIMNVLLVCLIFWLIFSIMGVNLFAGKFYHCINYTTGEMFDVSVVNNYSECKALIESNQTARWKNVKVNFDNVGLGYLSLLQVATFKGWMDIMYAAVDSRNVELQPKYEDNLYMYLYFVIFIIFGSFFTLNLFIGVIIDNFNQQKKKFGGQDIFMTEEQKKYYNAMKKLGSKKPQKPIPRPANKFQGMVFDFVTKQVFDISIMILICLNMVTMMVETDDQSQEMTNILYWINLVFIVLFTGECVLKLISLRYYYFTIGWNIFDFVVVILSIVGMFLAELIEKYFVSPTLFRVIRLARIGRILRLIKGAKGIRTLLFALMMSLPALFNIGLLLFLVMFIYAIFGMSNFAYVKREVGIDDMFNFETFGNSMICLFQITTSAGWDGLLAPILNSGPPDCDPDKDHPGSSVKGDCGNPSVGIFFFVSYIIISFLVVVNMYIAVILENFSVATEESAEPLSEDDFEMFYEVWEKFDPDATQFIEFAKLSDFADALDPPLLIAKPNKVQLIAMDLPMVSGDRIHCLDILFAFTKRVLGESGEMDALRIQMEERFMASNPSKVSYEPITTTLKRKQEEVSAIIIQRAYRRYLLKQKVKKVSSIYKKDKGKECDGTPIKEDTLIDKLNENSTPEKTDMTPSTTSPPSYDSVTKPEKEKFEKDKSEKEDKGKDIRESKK
Voltage-gated inwardly rectifying potassium channel KCNH2, sequence (Q12809 whole entry): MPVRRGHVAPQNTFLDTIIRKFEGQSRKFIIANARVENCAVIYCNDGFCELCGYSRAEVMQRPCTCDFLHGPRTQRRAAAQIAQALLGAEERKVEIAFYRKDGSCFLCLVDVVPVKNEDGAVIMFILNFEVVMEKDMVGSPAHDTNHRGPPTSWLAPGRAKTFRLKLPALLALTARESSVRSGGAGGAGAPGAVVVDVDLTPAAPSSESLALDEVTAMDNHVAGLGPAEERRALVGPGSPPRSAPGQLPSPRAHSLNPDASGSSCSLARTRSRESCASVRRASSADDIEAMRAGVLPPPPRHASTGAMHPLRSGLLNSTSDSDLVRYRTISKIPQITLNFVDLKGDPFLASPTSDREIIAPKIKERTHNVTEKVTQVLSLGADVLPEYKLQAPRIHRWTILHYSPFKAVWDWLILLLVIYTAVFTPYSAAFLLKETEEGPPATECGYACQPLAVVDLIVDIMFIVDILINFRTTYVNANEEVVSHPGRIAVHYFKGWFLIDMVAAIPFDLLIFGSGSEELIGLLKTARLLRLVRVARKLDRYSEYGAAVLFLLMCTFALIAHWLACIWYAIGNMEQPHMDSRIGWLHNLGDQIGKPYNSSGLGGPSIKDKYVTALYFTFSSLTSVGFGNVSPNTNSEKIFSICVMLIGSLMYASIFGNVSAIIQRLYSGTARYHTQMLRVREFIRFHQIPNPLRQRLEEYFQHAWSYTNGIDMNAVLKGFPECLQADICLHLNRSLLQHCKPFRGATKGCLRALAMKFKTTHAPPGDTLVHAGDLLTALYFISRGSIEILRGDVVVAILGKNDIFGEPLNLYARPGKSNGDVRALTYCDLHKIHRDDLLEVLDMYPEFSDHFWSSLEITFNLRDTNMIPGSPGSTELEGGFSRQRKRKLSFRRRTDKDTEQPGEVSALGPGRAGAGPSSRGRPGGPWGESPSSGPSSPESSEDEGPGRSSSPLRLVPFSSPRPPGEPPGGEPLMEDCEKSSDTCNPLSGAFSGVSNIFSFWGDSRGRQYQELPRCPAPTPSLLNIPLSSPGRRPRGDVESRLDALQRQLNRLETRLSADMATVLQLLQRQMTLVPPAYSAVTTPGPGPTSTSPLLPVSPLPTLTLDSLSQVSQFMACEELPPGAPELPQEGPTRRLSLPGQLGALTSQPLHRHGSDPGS

Cn1nccc1C(=O)Nc1ccc(-c2cc(Cl)ccc2Cl)c(N)n1
IC50 [1]: 0.92 µM

Cc1nocc1C(=O)Nc1ccc(-c2ccccc2OC(F)(F)F)c(N)n1
IC50 [2]: 0.33 µM | IC50 [3]: 10 µM | CL/F [4]: 10 mL/min/kg | Activity (Rattus norvegicus [5]): Active | Tmax [6]: 3.5 h | clearance [7]: 6.2 mL/min/kg | IC50 [8]: 10 µM | IC50 [1]: 0.53 µM | IC50 [9]: > 30 µM | IC50 [10]: 0.26 µM | IC50 [11]: 10 µM | Vd [12]: 5.3 L/kg | half-life [13]: 9.7 h | bioavailability [14]: 63%

CNC(=O)c1ccc(-c2cccc(Cl)c2)c(N)n1
IC50 [1]: > 32 µM

CNC(=O)c1ccc(-c2ccc(Cl)cc2)c(N)n1
IC50 [1]: > 32 µM

Cc1nocc1C(=O)Nc1ccc(-c2cc(Cl)cc(Cl)c2Cl)c(N)n1
solubility [15]: < 0.1 µg/mL

Cn1nccc1C(=O)Nc1ccc(-c2cc(Cl)cc(Cl)c2Cl)c(N)n1
IC50 [1]: 0.75 µM | solubility [15]: < 0.1 µg/mL

Cn1nccc1C(=O)Nc1ccc(-c2ccccc2Cl)c(N)n1
IC50 [1]: 4.9 µM

Cn1nccc1C(=O)Nc1ccc(-c2ccc(F)cc2Cl)c(N)n1
IC50 [1]: > 31 µM

COc1ccc(Cl)c(-c2ccc(NC(=O)C(C)C)nc2N)c1
IC50 [1]: 4 µM

COc1ccc(Cl)c(-c2ccc(NC(=O)c3conc3C)nc2N)c1
IC50 [1]: 0.5 µM

CNC(=O)c1ccc(-c2cc(Cl)cc(Cl)c2Cl)c(N)n1
IC50 [2]: 0.44 µM | clearance [16]: 11.7 mL/min/kg | IC50 [17]: 19 µM | IC50 [18]: 0.31 µM | half-life [19]: 4.6 h | Tmax [20]: 1 h | microsomal CLint [21]: < 9 µL/min/mg | Vd [22]: 3 L/kg | CL/F [23]: 13.3 mL/min/kg | half-life [24]: 4 h | Activity (Rattus norvegicus [25]): Active | IC50 [1]: 2.6 µM | IC50 [26]: 13 µM | IC50 [9]: 30 µM | microsomal CLint [27]: 7.1 µL/min/mg | IC50 [28]: 9 µM | IC50 [10]: 0.19 µM | IC50 [29]: 14 µM | IC50 [30]: 12.8 µM | bioavailability [31]: 91%

CC(=O)Nc1ccc(-c2cc(Cl)cc(Cl)c2Cl)c(N)n1
microsomal CLint [21]: 29 µL/min/mg | Tmax [32]: 0.75 h | half-life [33]: 4.1 h | IC50 [1]: 0.16 µM | microsomal CLint [27]: 41 µL/min/mg | IC50 [29]: 3.5 µM | CL/F [34]: 204 mL/min/kg

CNC(=O)c1ccc(-c2ccccc2Cl)c(N)n1
IC50 [1]: > 32 µM

COc1ccc(Cl)c(-c2ccc(NC(=O)c3ccnn3C)nc2N)c1 [PF-04531083]
IC50 [2]: 0.54 µM | IC50 [17]: 36 µM | IC50 [18]: 0.2 µM | clearance [35]: 6.7 mL/min/kg | bioavailability [36]: 59% | Activity (Rattus norvegicus [37]): Non-toxic | Activity (Rattus norvegicus [5]): 7.3 g | fraction unbound [38]: 0.2 | Vd [39]: 2.25 L/kg | IC50 [1]: 0.7 µM | IC50 [26]: 37 µM | IC50 [28]: 37 µM | IC50 [10]: 0.19 µM | Tmax [40]: 1.3 h | CL/F [41]: 11.4 mL/min/kg | half-life [42]: 3.9 h

CC(C)C[C@H](CN)CC(=O)O [PREGABALIN]
Activity (Rattus norvegicus [43]): 5.8 g

CNC(=O)c1cnc(N)c(-c2cc(Cl)cc(Cl)c2Cl)c1
IC50 [1]: 24 µM | IC50 [29]: 6.9 µM

Nc1nnc(-c2cccc(Cl)c2Cl)c(N)n1 [LAMOTRIGINE]
IC50 [1]: 98 µM | IC50 [29]: 17 µM

CNC(=O)c1ccc(-c2cc(Cl)ccc2Cl)c(N)n1
IC50 [1]: 12 µM

Cn1nccc1C(=O)Nc1ccc(-c2ccccc2OC(F)(F)F)c(N)n1
IC50 [1]: 2.4 µM

CNC(=O)c1ccc(-c2cc(Cl)cc(Cl)c2)c(N)n1
IC50 [1]: > 32 µM

COc1ccc(Cl)cc1-c1ccc(NC(=O)c2ccnn2C)nc1N
IC50 [1]: 7.4 µM
